Reference: ChEMBL document CHEMBL1221273, “Addressing time-dependent CYP 3A4 inhibition observed in a novel series of substituted amino propanamide renin inhibitors, a case study” (Bioorg Med Chem Lett, 2010)

Key:
[1] = biological target: T1, CYP3A4 (Homo sapiens, UniProt P08684); experiment: Ratio of IC50 for human CYP3A4 without preincubation to IC50 for human CYP3A4 preincubated for 30 mins; conditions: read-out: Ratio IC50
Summary of the method: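 Human liver microsomes (0.25 mg/mL) were preincubated 0 or 30 min at 37 °C with compound (0.03–200 µM) and 1 mM NADPH in 125 mM phosphate buffer. Testosterone (500 µM) was then added for 15 min at 37 °C. Reactions were quenched with acetonitrile and 6β-hydroxytestosterone was measured by HPLC-MS/MS. IC50s were determined under each condition, and the shift is the ratio of the 0-min to the 30-min IC50.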

[2] = tested on: Rattus norvegicus; experiment: Antihypertensive activity in double transgenic rat hypertensive model assessed as reduction in blood pressure at 1 mg/kg, po; format: functional
[3] = Metabolic stability in human liver microsome assessed as compound remaining at 20 uM after 1 hr; format: ADME; conditions: liver microsomes, read-out: Stability
[4] = tested on: Rattus norvegicus; experiment: Volume of distribution at steady state in Sprague-Dawley rat at 30 mg/kg, po; format: ADME, organism-based; set-up: dose 30 mg/kg, route oral; conditions: in vivo
[5] = biological target: T1, CYP3A4; experiment: Inhibition of CYP3A4 in human liver microsome at 3 uM; format: ADME; conditions: liver microsomes
[6] = tested on: Canis familiaris; experiment: Volume of distribution at steady state in Beagle dog at 3 mg/kg, po; format: ADME, organism-based, Canis lupus familiaris; set-up: dose 3 mg/kg, route oral; conditions: in vivo
[7] = biological target: T2, Renin (Homo sapiens, UniProt P00797); experiment: Inhibition of human recombinant renin in presence of pH 7.4 buffer
T2 sequence (P00797 whole entry): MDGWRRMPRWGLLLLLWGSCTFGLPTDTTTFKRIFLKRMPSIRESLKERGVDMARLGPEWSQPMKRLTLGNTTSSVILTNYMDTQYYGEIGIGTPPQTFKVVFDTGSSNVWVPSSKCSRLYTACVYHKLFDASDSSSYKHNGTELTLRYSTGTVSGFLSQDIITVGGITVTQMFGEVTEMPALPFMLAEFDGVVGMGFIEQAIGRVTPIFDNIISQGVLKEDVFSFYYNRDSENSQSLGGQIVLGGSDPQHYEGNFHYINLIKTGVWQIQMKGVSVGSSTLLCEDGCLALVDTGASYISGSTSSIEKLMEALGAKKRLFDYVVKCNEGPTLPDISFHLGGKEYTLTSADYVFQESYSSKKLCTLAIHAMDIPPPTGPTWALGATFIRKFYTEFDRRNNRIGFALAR
Summary of the method: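 Recombinant human renin (3 pg/µL) in PBS pH 7.4 with 1 mM EDTA and 0.1% BSA, premixed with human tetradecapeptide (1–14) substrate and hydroxyquinoline sulfate. Compounds were diluted in DMSO and added, then incubated 3 h at 37 °C. AngI accumulation was measured by immunoassay. % inhibition was computed for each concentration and IC50 obtained by curve fitting. Values are the mean of at least two replicates.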

[8] = Oral bioavailability in Beagle dog at 3 mg/kg; format: ADME, organism-based, Canis lupus familiaris; conditions: in vivo
[9] = Intrinsic clearance in human liver microsome; format: ADME; conditions: liver microsomes
Summary of the method: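 Compound (1 µM) was incubated at 37 °C with human liver microsomes (1 mg/mL) and an NADPH regenerating system in 125 mM phosphate buffer. Samples were quenched with acetonitrile at 2, 5, 10, 20, 45 and 75 min and parent loss was followed by HPLC-MS/MS. CLint was calculated from the initial elimination rate constant.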

[10] = biological target: T1, CYP3A4; experiment: (§1) Inhibition of CYP3A4 in human liver microsome; format: ADME, microsomes; conditions: human, liver microsomes
Summary of the method: (§2)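 Human liver microsomes (0.25 mg/mL) pre-incubated 0 or 30 min at 37 °C with test compound (0.03–200 µM range as printed) and 1 mM NADPH in 125 mM phosphate buffer. Testosterone (500uM) then added as CYP3A substrate, 15 min further at 37 °C. Quenched with acetonitrile, centrifuged, and 6b-hydroxytestosterone formation read by HPLC-MS/MS. IC50 averaged over at least two replicates.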

[11] = biological target: T3, Cytochrome P450 3A4 (Homo sapiens, UniProt P08684); experiment: as §1; format: ADME, microsomes; summary of the method: as §2
[12] = Half life in Sprague-Dawley rat at 30 mg/kg, po; format: ADME, organism-based; set-up: dose 30 mg/kg, route oral; conditions: in vivo
[13] = tested on: Rattus norvegicus; experiment: Antihypertensive activity in double transgenic rat hypertensive model assessed as time required to reduce blood pressure at 1 mg/kg, po; format: functional
[14] = Metabolic stability in human liver microsome assessed as compound remaining at 50 uM after 1 hr; format: ADME; conditions: liver microsomes, read-out: Stability
[15] = biological target: T3, Cytochrome P450 3A4; experiment: Inhibition of CYP3A4 in human liver microsome preincubated for 30 mins; format: ADME, microsomes; summary of the method: as §2
[16] = Clearance in Sprague-Dawley rat at 30 mg/kg, po; format: ADME, organism-based; set-up: dose 30 mg/kg, route oral; conditions: in vivo
[17] = Oral bioavailability in Sprague-Dawley rat at 30 mg/kg; format: ADME, organism-based; conditions: in vivo
[18] = Clearance in Beagle dog at 3 mg/kg, po; format: ADME, organism-based, Canis lupus familiaris; set-up: dose 3 mg/kg, route oral; conditions: in vivo
[19] = Half life in Beagle dog at 3 mg/kg, po; format: ADME, organism-based, Canis lupus familiaris; set-up: dose 3 mg/kg, route oral; conditions: in vivo
[20] = biological target: T2, Renin; experiment: Inhibition of human recombinant renin in presence of plasma by immunoassay; format: cell-free
Summary of the method: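 Pooled frozen human citrate plasma was spiked with recombinant human renin (150 pg/mL final). Compounds at various concentrations in DMSO were added to a 7:1 mix of plasma and anti-AngI trapping antibody (final antiserum 1:50,000) in Tris/EDTA pH 7.2, then incubated 2 h at 37 °C. AngI was read by immunoassay and IC50 fitted. Values are the mean of at least two replicates.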

[21] = tested on: Rattus norvegicus; experiment: Antihypertensive activity in double transgenic rat hypertensive model assessed as time required to reduce blood pressure at 3 mg/kg, po; format: functional
[22] = tested on: Rattus norvegicus; experiment: Antihypertensive activity in double transgenic rat hypertensive model assessed as reduction in blood pressure at 3 mg/kg, po; format: functional

T1 sequence (P08684 whole entry): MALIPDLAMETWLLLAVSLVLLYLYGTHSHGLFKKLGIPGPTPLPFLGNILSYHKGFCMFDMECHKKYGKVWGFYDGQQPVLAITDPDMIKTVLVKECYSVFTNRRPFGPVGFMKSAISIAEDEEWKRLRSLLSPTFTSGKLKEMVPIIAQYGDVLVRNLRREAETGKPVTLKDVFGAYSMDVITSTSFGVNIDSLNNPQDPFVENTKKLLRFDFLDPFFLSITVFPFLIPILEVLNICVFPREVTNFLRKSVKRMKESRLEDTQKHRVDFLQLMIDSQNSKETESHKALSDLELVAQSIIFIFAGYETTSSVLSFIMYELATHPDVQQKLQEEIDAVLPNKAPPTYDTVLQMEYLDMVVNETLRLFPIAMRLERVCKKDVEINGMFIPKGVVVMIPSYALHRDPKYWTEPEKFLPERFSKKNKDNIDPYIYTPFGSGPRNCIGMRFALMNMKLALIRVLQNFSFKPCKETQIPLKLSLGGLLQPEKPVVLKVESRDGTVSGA
T3 sequence (P08684 whole entry): as above

Compound	IC50 shift [1]	further results
COCCc1ccc(Cl)c(CN(CC2CCC2)C(=O)[C@@H](CN)Cc2ccc(OCCOc3c(Cl)cc(C)cc3Cl)cc2)c1	130	–
COCCCc1ccc(Cl)c(CN(C(=O)[C@@H](CN)Cc2ccc(OCCOc3c(Cl)cc(C)cc3Cl)cc2)C2CC2)c1	110	Activity [2]: 13 mmHg; remaining at 1 h, 20 µM [3]: 94%; Vdss [4]: 12 L/kg; inhibition at 3 µM [5]: 7%; Vdss [6]: 8.4 L/kg; IC50 [7]: 0.09 nM; bioavailability [8]: 32%; CLint scaled [9]: 15 mL/min/kg; kinact [10]: 0.00157 s⁻¹; IC50 [11]: 14 µM; Ki [11]: 3.2 µM; half-life [12]: 360 min; Time [13]: 24 h; remaining at 1 h, 50 µM [14]: 98%; IC50 [15]: 120 nM; CL/F [16]: 35 mL/min/kg; bioavailability [17]: 41%; CL/F [18]: 16 mL/min/kg; half-life [19]: 1020 min; IC50 [20]: 2.4 nM
COCCc1ccc(Cl)c(CN(C(=O)[C@@H](CN)Cc2ccc(OCCOc3c(Cl)cc(C)cc3Cl)cc2)C2CC2)c1	110	–
Cc1cc(Cl)c(OCCOc2ccc(C[C@H](CN)C(=O)N(Cc3cc(CCCC#N)ccc3Cl)C3CC3)cc2)c(Cl)c1	120	Time [21]: 48 h; Activity [22]: 27 mmHg
CC(=O)N(C)Cc1ccc(Cl)c(CN(C(=O)[C@@H](CN)Cc2ccc(OCCOc3c(Cl)cc(C)cc3Cl)cc2)C2CC2)c1	35	–
Cc1cc(Cl)c(OCCOc2ccc(C[C@H](CN)C(=O)N(Cc3cc(CCS(C)(=O)=O)ccc3Cl)C3CC3)cc2)c(Cl)c1	50	–
COCCCc1cc(CN(C(=O)[C@@H](CN)Cc2ccc(OCCOc3c(Cl)cc(C)cc3Cl)cc2)C2CC2)c(Cl)cn1	90	–
COCCCc1cc(CN(C(=O)[C@@H](CN)Cc2ccc(OCCOc3c(Cl)cc(C)cc3Cl)cc2)C2CC2)c(Cl)c[n+]1[O-]	70	–
COCCCc1cc(CN(C(=O)[C@@H](CN)Cc2ccc(OCCOc3c(Cl)cc(C)cc3Cl)cc2)C2CC2)c2ccccc2n1	120	–
Cc1cc(Cl)c(OCCOc2ccc(C[C@H](CN)C(=O)N(Cc3cc(CCCC#N)cc4cccnc34)C3CC3)cc2)c(Cl)c1	140	–
COCCc1ccc(Cl)c(CN(C(=O)[C@H](Cc2ccc(OCCOc3c(Cl)cc(C)cc3Cl)cc2)[C@H](C)N)C2CC2)c1	60	–
COCCc1ccc(Cl)c(CN(C(=O)[C@H](Cc2ccc(OCCOc3c(Cl)cc(C)cc3Cl)cc2)C(N)=O)C2CC2)c1	55	–
COCCc1ccc(Cl)c(CN(C(=O)CCc2ccc(OCCOc3c(Cl)cc(C)cc3Cl)cc2)C2CC2)c1	40	–
COCCc1ccc(Cl)c(CN(C)C(=O)[C@@H](CN)Cc2ccc(OCCOc3c(Cl)cc(C)cc3Cl)cc2)c1	40	–
COCCc1ccc(Cl)c(CN(C(=O)[C@@H](CN)Cc2ccc(OCCOc3c(Cl)cc(C)cc3Cl)cc2)C2CCC2)c1	180	–
COCCc1ccc(Cl)c(CN(CC2CC2)C(=O)[C@@H](CN)Cc2ccc(OCCOc3c(Cl)cc(C)cc3Cl)cc2)c1	100	–
COCCc1ccc(Cl)c(CN(C(=O)[C@@H](CN)Cc2ccccc2)C2CC2)c1	120	–
COCCc1ccc(Cl)c(CN(C(=O)[C@@H](CN)Cc2ccc(CCOc3c(Cl)cc(C)cc3Cl)cc2)C2CC2)c1	60	–
COCCc1ccc(Cl)c(CN(C[C@@H](CN)Cc2ccc(OCCOc3c(Cl)cc(C)cc3Cl)cc2)C2CC2)c1	5.8	–
COCCc1ccc(Cl)c(C[C@H](C[C@@H](CN)Cc2ccc(OCCOc3c(Cl)cc(C)cc3Cl)cc2)C2CC2)c1	3.5	–
COCCc1ccc(Cl)c(C[C@@H](C[C@@H](CN)Cc2ccc(OCCOc3c(Cl)cc(C)cc3Cl)cc2)C2CC2)c1	1.7	–
COCCCc1cc(CN(C(=O)[C@@H](CN)Cc2ccc(OCCOc3c(Cl)cc(C)cc3Cl)cc2)C2CC2)cc(OCCOC)c1	1.5	–
COCCCc1cc(CN(C(=O)[C@@H](CN)Cc2ccc(OCCOc3c(Cl)cc(C)cc3Cl)cc2)C2CC2)cc(OCCN2CCOCC2)c1	< 1	–
